In ChEMBL document CHEMBL2029200, “Discovery of a novel melanin concentrating hormone receptor 1 (MCHR1) antagonist with reduced hERG inhibition” (Bioorg Med Chem Lett, 2012):
The source made the active and inactive calls. The calls are words filed in the database; no cut-off is given here.

What was measured:
[1] = biological target: Melanin-concentrating hormone receptor 1 (Homo sapiens, UniProt Q99705); assay: Displacement of [125I]-MCH from MCHR1 after 2 hrs by scintillation counting
How it was run: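 Competition binding on MCHR1 membrane preparation with 125I-MCH tracer. Compound diluted in 50 mM Tris pH 7.4, 10 mM MgCl2, 2.5 mM EDTA, 0.2% BSA. Incubation 2 h at 37 °C with shaking. Bound and free ligand separated by vacuum filtration through BSA-pretreated filter plates. Filters washed 4 times in Hepes/NaCl/BSA buffer, then counted by scintillation.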

[2] = biological target: Voltage-gated inwardly rectifying potassium channel KCNH2 (Homo sapiens, UniProt Q12809); assay: Inhibition of human Erg expressed in HEK293 cells assessed as rubidium efflux after 4 hrs by atomic absorbance spectrometric analysis
Mus musculus [3] = assay: Antiobesity activity in high fat diet-fed C57BL/6 mouse assessed as reduction in body weight at 3 mg/kg, po daily measured up to day 137 relative to control; format: functional, organism-based; design: dose 3 mg/kg
Mus musculus [4] = assay: Antiobesity activity in high fat diet-fed C57BL/6 mouse assessed as reduction in body weight at 10 mg/kg, po daily measured up to day 137 relative to control; format: functional, organism-based; design: dose 10 mg/kg
How it was run: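 Male/female unspecified C57BL/6 mice weaned at 4–5 weeks and kept on high-fat diet for over 24 weeks before dosing. Body weight followed for 137 days against vehicle.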

Mus musculus [5] = assay: Antiobesity activity in high fat diet-fed C57BL/6 mouse assessed as reduction in food intake at 3 to 10 mg/kg, po daily measured up to day 137 relative to control; format: functional, organism-based
Mus musculus [6] = assay: Antiobesity activity in high fat diet-fed MCHR1-knockout C57BL/6 mouse assessed as reduction in body weight at 100 mg/kg, po daily measured for 34 weeks relative to control; format: functional, organism-based; design: dose 100 mg/kg
How it was run: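 Wild-type and MCHR1-knockout female C57BL/6 mice given compound mixed into a 60% kCal fat high-fat diet. Body weight gain at study end compared with vehicle.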

Voltage-gated inwardly rectifying potassium channel KCNH2, sequence (Q12809 whole entry): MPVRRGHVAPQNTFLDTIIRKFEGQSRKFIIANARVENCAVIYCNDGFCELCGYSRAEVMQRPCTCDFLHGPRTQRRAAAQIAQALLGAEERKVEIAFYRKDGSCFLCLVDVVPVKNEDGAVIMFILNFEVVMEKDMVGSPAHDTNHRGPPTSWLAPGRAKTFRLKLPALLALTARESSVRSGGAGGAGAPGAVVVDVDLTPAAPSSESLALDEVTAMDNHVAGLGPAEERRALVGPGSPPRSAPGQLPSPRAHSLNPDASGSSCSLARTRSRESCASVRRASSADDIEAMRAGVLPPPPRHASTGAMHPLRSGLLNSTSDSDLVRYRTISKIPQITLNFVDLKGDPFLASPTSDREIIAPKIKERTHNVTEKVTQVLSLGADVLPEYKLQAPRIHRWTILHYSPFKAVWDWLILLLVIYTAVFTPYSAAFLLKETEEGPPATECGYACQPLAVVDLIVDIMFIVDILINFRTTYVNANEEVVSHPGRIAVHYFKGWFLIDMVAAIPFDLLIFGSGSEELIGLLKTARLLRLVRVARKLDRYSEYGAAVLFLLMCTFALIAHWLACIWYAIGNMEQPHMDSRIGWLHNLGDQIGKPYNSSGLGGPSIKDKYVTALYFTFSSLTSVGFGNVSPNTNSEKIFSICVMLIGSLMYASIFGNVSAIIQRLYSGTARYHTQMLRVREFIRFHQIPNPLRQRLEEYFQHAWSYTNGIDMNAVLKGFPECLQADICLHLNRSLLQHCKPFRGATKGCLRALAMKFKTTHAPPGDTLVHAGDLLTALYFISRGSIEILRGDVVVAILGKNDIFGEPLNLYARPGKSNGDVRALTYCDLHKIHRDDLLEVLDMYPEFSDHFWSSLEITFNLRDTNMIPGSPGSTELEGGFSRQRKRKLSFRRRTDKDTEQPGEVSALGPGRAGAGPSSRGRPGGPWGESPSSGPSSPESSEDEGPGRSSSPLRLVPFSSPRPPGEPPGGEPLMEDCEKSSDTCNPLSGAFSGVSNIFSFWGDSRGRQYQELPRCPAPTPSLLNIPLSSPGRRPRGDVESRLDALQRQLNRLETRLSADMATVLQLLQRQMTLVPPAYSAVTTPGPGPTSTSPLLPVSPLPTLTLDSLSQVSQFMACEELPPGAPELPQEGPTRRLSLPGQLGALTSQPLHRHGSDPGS
Melanin-concentrating hormone receptor 1, sequence (Q99705 whole entry): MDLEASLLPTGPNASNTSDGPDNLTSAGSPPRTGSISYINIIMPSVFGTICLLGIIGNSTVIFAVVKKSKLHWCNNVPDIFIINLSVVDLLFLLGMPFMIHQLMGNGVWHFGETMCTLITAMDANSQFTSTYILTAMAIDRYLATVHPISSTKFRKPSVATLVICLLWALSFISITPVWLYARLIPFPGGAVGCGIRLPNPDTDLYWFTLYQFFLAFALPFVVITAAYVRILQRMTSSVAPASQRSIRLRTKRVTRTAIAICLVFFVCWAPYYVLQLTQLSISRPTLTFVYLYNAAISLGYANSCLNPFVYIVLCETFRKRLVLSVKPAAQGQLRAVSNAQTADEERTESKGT

For `C[C@H]1c2c([nH]c3ccc(C(F)(F)F)cc23)C[C@H]2CCN(CCCC3(C(=O)O)CCOCC3)C[C@@H]21`, the IC50 [1] was 40 nM and the IC50 [2] was 300 nM.
For `C[C@H]1c2c([nH]c3ccc(C(F)(F)F)cc23)C[C@H]2CCN(CCCC3CCOCC3)C[C@@H]21`, the IC50 [2] was 30 nM.
For `C[C@H]1c2c([nH]c3ccc(C(F)(F)F)cc23)C[C@H]2CCN(CCC3(C(=O)O)CCCCC3)C[C@@H]21`, the Activity (Mus musculus [3]) was “Active”, the Activity (Mus musculus [4]) was “Active” and the Activity (Mus musculus [5]) was “Active”. The Activity (Mus musculus [6]) was “inactive”.
For `C[C@H]1c2c([nH]c3ccc(C(F)(F)F)cc23)C[C@H]2CCN(CCC3(C(=O)O)CCOCC3)C[C@@H]21`, the IC50 [1] was 9 nM and the IC50 [2] was > 5000 nM.
